The text below walks through data of ChEMBL document CHEMBL1154352, “Toll-like receptor 7 selective synthetic oligoribonucleotide agonists: synthesis and structure-activity relationship studies” (J Med Chem, 2009).

Each structure is given as a SMILES string. Activity calls are given as the source filed them. No cut-off for these calls is given here.

Test [1] relates to PBMC. As to the kind of experiment: Immunomodulatory activity in human PBMC assessed as induction of IL6 at 50 ug/ml after 24 hrs. The test is classed as functional, cell-based. In a few lines:
(§1)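 Human PBMCs plated at 5 × 10^6 cells/mL; compounds dissolved in PBS added at various concentrations, 37 °C for 24 h. Supernatant cytokines/chemokines quantified with human Luminex multiplex kit.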

Test [2] is filed under the species Homo sapiens. As to the kind of experiment: Immunostimulatory activity in human mDC assessed as induction of IL12 at 100 ug/ml after 24 hrs. The test is classed as functional. In a few lines:
(§2)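 Human mDCs isolated from PBMCs by CD19+ B-cell depletion then BDCA1 positive selection; plated at 1 × 10^6 cells/mL, compounds in PBS, 37 °C for 24 h; supernatant cytokines by human Luminex multiplex. Representative of four independent experiments.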

Test [3] concerns PBMC. As to the kind of experiment: Immunomodulatory activity in human PBMC assessed as induction of MCP1 at 50 ug/ml after 24 hrs. The test is classed as functional, cell-based. The method, boiled down:
as §1

For test [4], the species on record is Homo sapiens. As to the kind of experiment: Immunostimulatory activity in human pDC assessed as induction of IL6 at 100 ug/ml after 24 hrs. The test is classed as functional. In a few lines:
(§3)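 Human pDCs plated at 1 × 10^6 cells/mL; compounds in PBS added, 37 °C for 24 h; supernatant cytokines/chemokines by human Luminex multiplex kit.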

For test [5], the system named is PBMC. As to the kind of experiment: Immunomodulatory activity in human PBMC assessed as induction of TNFalpha at 50 ug/ml after 24 hrs. It counts as functional, cell-based. The method, boiled down:
as §1

Test [6] deals with PBMC. As to the kind of experiment: Immunomodulatory activity in human PBMC assessed as induction of MIP1alpha at 50 ug/ml after 24 hrs. The test is classed as functional, cell-based. In a few lines: as §1
Test [7] is filed under the species Homo sapiens. As to the kind of experiment: Immunostimulatory activity in human mDC assessed as induction of TNFalpha at 100 ug/ml after 24 hrs. The test is classed as functional. In a few lines: as §2
Test [8] concerns PBMC. As to the kind of experiment: Immunomodulatory activity in human PBMC assessed as induction of IL12 at 50 ug/ml after 24 hrs. The test is classed as functional, cell-based. In a few lines:
as §1

The species entered for test [9] is Homo sapiens. As to the kind of experiment: Immunostimulatory activity in human mDC assessed as induction of IL6 at 100 ug/ml after 24 hrs. It counts as functional. In a few lines: as §2
Test [10] is filed under the species Homo sapiens. As to the kind of experiment: Ratio of human TLR7 activity to human TLR8 activity. The method, boiled down: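 TLR7/TLR8 ratio computed from fold NF-κB (SEAP reporter) activation in HEK293 cells stably expressing human TLR7 versus TLR8, compounds at 50 μg/mL, 18 h exposure; representative of three independent experiments.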
Test [11] deals with PBMC. As to the kind of experiment: Immunomodulatory activity in human PBMC assessed as induction of IFNalpha at 50 ug/ml after 24 hrs. It counts as functional, cell-based. In a few lines: as §1
For test [12], the species on record is Homo sapiens. As to the kind of experiment: Immunostimulatory activity in human mDC assessed as induction of IP10 at 100 ug/ml after 24 hrs. It counts as functional. The method, boiled down:
as §2

Test [13] is filed under the species Homo sapiens. As to the kind of experiment: Immunostimulatory activity in human pDC assessed as induction of IFNalpha at 100 ug/ml after 24 hrs. It counts as functional. In a few lines: as §3
Test [14] relates to Mus musculus. As to the kind of experiment: Immunomodulatory activity in C57BL/6 mouse assessed as induction of IL12 release at 25 mg/kg, sc after 2 hrs by ELISA. The test is classed as functional, organism-based. The arrangement: dose 25 mg/kg. In a few lines: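 Female C57BL/6 wild-type mice, 5–8 weeks old, n=3; compounds given subcutaneously at 10 or 25 mg/kg. Retro-orbital blood at 2 h; serum cytokines by mouse Luminex multiplex or IL-12 ELISA.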
On the technique in general: ELISA stands for enzyme-linked immunosorbent assay.

The species entered for test [15] is Homo sapiens. As to the kind of experiment: Immunostimulatory activity in human mDC assessed as induction of IFNalpha at 100 ug/ml after 24 hrs. The test is classed as functional. The method, boiled down:
as §2

Test [16] concerns the target T1, Toll-like receptor 7 (Homo sapiens) (UniProt Q9NYK1).
T1 sequence (whole entry): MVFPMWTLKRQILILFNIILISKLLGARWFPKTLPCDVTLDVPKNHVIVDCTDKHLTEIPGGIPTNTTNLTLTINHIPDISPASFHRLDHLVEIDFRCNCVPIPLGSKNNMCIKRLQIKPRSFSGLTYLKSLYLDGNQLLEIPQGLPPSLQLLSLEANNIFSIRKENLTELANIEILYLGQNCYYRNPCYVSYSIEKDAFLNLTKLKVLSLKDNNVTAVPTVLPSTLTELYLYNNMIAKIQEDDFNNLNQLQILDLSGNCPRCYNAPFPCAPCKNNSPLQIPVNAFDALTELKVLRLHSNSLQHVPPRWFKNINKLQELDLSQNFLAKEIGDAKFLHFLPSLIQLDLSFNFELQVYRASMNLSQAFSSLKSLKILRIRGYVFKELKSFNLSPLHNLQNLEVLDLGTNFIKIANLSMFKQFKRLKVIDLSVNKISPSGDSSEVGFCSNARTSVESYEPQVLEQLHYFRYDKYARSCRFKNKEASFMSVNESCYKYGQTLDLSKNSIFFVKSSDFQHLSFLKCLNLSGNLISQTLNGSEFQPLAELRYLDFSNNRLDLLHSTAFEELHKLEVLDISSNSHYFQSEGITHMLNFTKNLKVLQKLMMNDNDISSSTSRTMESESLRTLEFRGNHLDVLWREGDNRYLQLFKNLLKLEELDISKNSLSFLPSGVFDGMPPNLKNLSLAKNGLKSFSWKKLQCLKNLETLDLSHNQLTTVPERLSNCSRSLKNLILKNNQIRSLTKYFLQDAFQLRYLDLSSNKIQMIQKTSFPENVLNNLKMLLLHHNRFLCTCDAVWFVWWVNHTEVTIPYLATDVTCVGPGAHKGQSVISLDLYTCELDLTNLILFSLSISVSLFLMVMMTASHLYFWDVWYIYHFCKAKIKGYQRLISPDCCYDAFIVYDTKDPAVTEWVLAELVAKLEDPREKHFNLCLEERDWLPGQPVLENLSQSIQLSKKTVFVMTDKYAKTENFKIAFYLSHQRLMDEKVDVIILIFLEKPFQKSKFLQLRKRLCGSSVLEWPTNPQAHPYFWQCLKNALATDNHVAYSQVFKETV
As to the kind of experiment: Activation of human TLR7 expressed in HEK293XL assessed as fold induction of NF-kappaB activity at 50 ug/ml after 18 hrs by reporter gene assay relative to control. In a few lines:
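HEK293 cells stably expressing human TLR7 or TLR8, transiently transfected with SEAP reporter plasmid; medium replaced, SIMRA compounds added, 18 h incubation. Supernatant SEAP measured by QuantiBlue; expressed as fold increase in NF-κB activity over PBS control. Tabulated data at 50 μg/mL, representative of three independent experiments.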
Background: In a reporter assay the amount or activity of a reporter protein is the signal.

The species named for test [17] is Homo sapiens. As to the kind of experiment: Immunostimulatory activity in human pDC assessed as induction of IP10 at 100 ug/ml after 24 hrs. It counts as functional. In a few lines:
as §3

In test [18] the test system is PBMC. As to the kind of experiment: Immunomodulatory activity in human PBMC assessed as induction of IP10 at 50 ug/ml after 24 hrs. It counts as functional, cell-based. In a few lines:
as §1

Test [19] relates to PBMC. As to the kind of experiment: Immunomodulatory activity in human PBMC assessed as induction of IL1-beta at 50 ug/ml after 24 hrs. It counts as functional, cell-based. The method, boiled down: as §1
The subject of test [20] is PBMC. As to the kind of experiment: Immunomodulatory activity in human PBMC assessed as induction of MIP1beta at 50 ug/ml after 24 hrs. It counts as functional, cell-based. The method, boiled down: as §1

With `Nc1ccn([C@@H]2O[C@H](COP(=O)(S)O[C@H]3[C@@H](O)[C@H](n4cnc5c(N)ncnc54)O[C@@H]3CO)[C@@H](OP(=O)(S)OC[C@H]3O[C@@H](n4ccc(=O)[nH]c4=O)[C@H](O)[C@@H]3OP(=O)(S)OC[C@H]3O[C@@H](n4ccc(=O)[nH]c4=O)[C@H](O)[C@@H]3OP(=O)(S)OC[C@H]3O[C@@H](n4ccc5c(=O)[nH]c(N)nc54)[C@H](O)[C@@H]3OP(=O)(S)OC[C@H]3O[C@@H](n4cnc5c(N)ncnc54)[C@H](O)[C@@H]3OP(=O)(S)OC[C@H]3O[C@@H](n4ccc(N)nc4=O)[C@H](O)[C@@H]3OP(=O)(S)OC[C@H]3O[C@@H](n4ccc5c(=O)[nH]c(N)nc54)[C@H](O)[C@@H]3OP(=O)(S)OC[C@H]3O[C@@H](n4cnc5c(N)ncnc54)[C@H](O)[C@@H]3OP(=O)(S)OC[C@H]3O[C@@H](n4ccc(=O)[nH]c4=O)[C@H](O)[C@@H]3OP(=O)(S)OC[C@H]3O[C@@H](n4ccc(=O)[nH]c4=O)[C@H](O)[C@@H]3OP(=O)(S)OCC(O)COP(=O)(S)O[C@H]3[C@@H](O)[C@H](n4ccc(=O)[nH]c4=O)O[C@@H]3COP(=O)(S)O[C@H]3[C@@H](O)[C@H](n4ccc(=O)[nH]c4=O)O[C@@H]3COP(=O)(S)O[C@H]3[C@@H](O)[C@H](n4cnc5c(N)ncnc54)O[C@@H]3COP(=O)(S)O[C@H]3[C@@H](O)[C@H](n4ccc5c(=O)[nH]c(N)nc54)O[C@@H]3COP(=O)(S)O[C@H]3[C@@H](O)[C@H](n4ccc(N)nc4=O)O[C@@H]3COP(=O)(S)O[C@H]3[C@@H](O)[C@H](n4cnc5c(N)ncnc54)O[C@@H]3COP(=O)(S)O[C@H]3[C@@H](O)[C@H](n4ccc5c(=O)[nH]c(N)nc54)O[C@@H]3COP(=O)(S)O[C@H]3[C@@H](O)[C@H](n4ccc(=O)[nH]c4=O)O[C@@H]3COP(=O)(S)O[C@H]3[C@@H](O)[C@H](n4ccc(=O)[nH]c4=O)O[C@@H]3COP(=O)(S)O[C@H]3[C@@H](O)[C@H](n4ccc(N)nc4=O)O[C@@H]3COP(=O)(S)O[C@H]3[C@@H](O)[C@H](n4cnc5c(N)ncnc54)O[C@@H]3CO)[C@H]2O)c(=O)n1` (stereo not given in full), the Activity turned out to be 2380 pg/mL in [1]; 49100 pg/mL in [3]; 174 pg/mL in test [5]; 3620 pg/mL in [6]; 360 pg/mL in test [8]; 106 pg/mL in test [11]. The Activity is 199 pg/mL in [18], 218 pg/mL in [19] and 7330 pg/mL in [20]. For the same compound, the result in test [2], in [4], in test [7], in test [9], in test [12] and in test [13] was Active. Further, the result in test [14], in test [15] and in test [17] was Active. Further, the Ratio in [10] is 7.9. Moreover, the fold change (FC) in test [16] was 16.6.
